Assay results published in ChEMBL document CHEMBL1137002, “Synthesis and electrochemistry of 2-ethenyl and 2-ethanyl derivatives of 5-nitroimidazole and antimicrobial activity against Giardia lamblia” (J Med Chem, 2009).
Calls of active or inactive are those of the source. No cut-off for these calls is given here.

Columns and labels:
[1] = Therapeutic index, ratio of IC50 for human HeLa cells to EC50 for Giardia lamblia trophozoites isolates; type: cell-based; details: read-out: Ratio IC50/EC50
HeLa = assay: Cytotoxicity against human HeLa cells after 2 days by Alamar blue assay; type: cell-based; details: 48 h
Giardia intestinalis [2] = assay: Antigiardial activity against Giardia lamblia trophozoites isolates after 2 days by bactiter-glo viability assay; type: functional, organism-based; details: Giardia duodenalis, 48 h
Giardia intestinalis [3] = assay: Antigiardial activity against Giardia lamblia GS/M trophozoites infected in C57BL/6 mouse assessed as reduction in live trophozoite number in small intestine at 2 mg/kg, po administered as 5 doses for 3 days; type: functional, organism-based; design: dose 2 mg/kg; details: Giardia duodenalis
How it was run: (§1)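 Adult C57BL/6 mice infected orally with G. lamblia GS/M trophozoites; from 2 days post-infection, five oral gavage doses over 3 days (10 or 2 mg/kg), with controls given methylcellulose/PBS vehicle. Day 5: whole small intestine opened, placed in PBS on ice 10 min, shaken, and live trophozoites counted by hemocytometer under phase contrast. Mean ± SE of 3–7 animals; t test versus vehicle controls, p < 0.05.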

Giardia intestinalis [4] = assay: Antigiardial activity against metronidazole-sensitive Giardia lamblia isolate 106 trophozoite after 2 days by bactiter-glo viability assay; type: functional, organism-based; details: Giardia duodenalis, isolate 106, 48 h
How it was run: (§2)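 Trophozoites from mid-log cultures in TYI-S-33 with 10% bovine serum and 1 mg/mL bovine bile, grown anaerobically. Mz-resistant lines kept on 50 μM Mz but grown without it for 2–3 days beforehand. 1000–2000 cells/well, 1:3 serial dilutions, final 20 μM to 0.4 nM. 2 days at 37 °C anaerobically. ATP luminescence read-out. EC50 taken by graphic extrapolation of concentration–response curves. Mean ± SE of three experiments.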

Giardia intestinalis [5] = assay: Antigiardial activity against metronidazole-resistant Giardia lamblia isolate 713 trophozoite after 2 days by bactiter-glo viability assay; type: functional, organism-based; details: Giardia duodenalis, isolate 713, 48 h; how it was run: as §2
Giardia intestinalis [6] = assay: Antigiardial activity against Giardia lamblia GS/M trophozoites infected in C57BL/6 mouse assessed as parasite eradication in small intestine at 10 mg/kg, po administered as 5 doses for 3 days; type: functional, organism-based; design: dose 10 mg/kg; details: Giardia duodenalis; how it was run: as §1
Giardia intestinalis [7] = assay: Antigiardial activity against metronidazole-resistant Giardia lamblia isolate 106 trophozoite after 2 days by bactiter-glo viability assay; type: functional, organism-based; details: Giardia duodenalis, isolate 106, 48 h; how it was run: as §2
Giardia intestinalis [8] = assay: Antigiardial activity against metronidazole-sensitive Giardia lamblia isolate 713 trophozoite after 2 days by bactiter-glo viability assay; type: functional, organism-based; details: Giardia duodenalis, isolate 713, 48 h; how it was run: as §2
Mus musculus = assay: Toxicity in C57BL/6 mouse at 10 mg/kg, po after 3 days; type: organism-based; design: dose 10 mg/kg, route oral; details: in vivo, 72 h
How it was run: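 G. lamblia GS/M-infected adult C57BL/6 mice were watched for clinically observable untoward effects across the 3-day treatment period, which consisted of five oral gavage doses at 10 mg/kg in methylcellulose/PBS given from day 2 after infection.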

Giardia intestinalis [9] = assay: Antigiardial activity against Giardia lamblia GS/M trophozoites infected in C57BL/6 mouse assessed as reduction in live trophozoite number in small intestine at 10 mg/kg, po administered as 5 doses for 3 days relative to control; type: functional; details: for Activity: Giardia duodenalis; how it was run: as §1

| SMILES | selectivity ratio [1] | IC50 (HeLa) [nM] | EC50 (Giardia intestinalis [2]; read-out: pEC50 (converted)) [nM] | Activity (Giardia intestinalis [3]) | EC50 (Giardia intestinalis [4]) [nM] | EC50 (Giardia intestinalis [5]) [nM] | Activity (Giardia intestinalis [6]) | EC50 (Giardia intestinalis [7]) [nM] | EC50 (Giardia intestinalis [8]) [nM] | Activity (Mus musculus) | Activity (Giardia intestinalis [9]) | EC50 (Giardia intestinalis [2]; read-out: EC50) [nM] | fold change (FC) (Giardia intestinalis [9]) |
| --- | --- | --- | --- | --- | --- | --- | --- | --- | --- | --- | --- | --- | --- |
| Cn1c([N+](=O)[O-])cnc1C(O)C(O)c1ccc(Br)cc1 (stereo not drawn) | 208 | 91200 | 447 | – | – | – | – | – | – | – | – | – | – |
| Cn1c([N+](=O)[O-])cnc1/C=C/c1cccc(F)c1 | > 2460 | > 100000 | 40.7 | Active | 93.3 | 25.7 | Active | 30.9 | 123 | Non-toxic | Active | – | – |
| Cc1cccc(/C=C/c2ncc([N+](=O)[O-])n2C)c1 | 776 | 30900 | 39.8 | – | – | – | – | – | – | – | – | – | – |
| Cn1c([N+](=O)[O-])cnc1/C=C/c1cccc2ccccc12 | 1000 | 100000 | – | – | – | – | – | – | – | – | – | 100 | – |
| Cn1c([N+](=O)[O-])cnc1/C=C/c1cccc(Br)c1 | 1860 | 87100 | 46.8 | – | 115 | 32.4 | – | 42.7 | 126 | – | – | – | – |
| Cn1c([N+](=O)[O-])cnc1/C=C/c1ccc(OC(F)(F)F)cc1 | 112 | 83200 | 741 | – | – | – | – | – | – | – | – | – | – |
| Cn1c([N+](=O)[O-])cnc1/C=C/c1ccccc1Br | 1480 | 72400 | 49 | – | 282 | 18.2 | – | 41.7 | 117 | – | – | – | – |
| Cn1ccnc1/C=C/c1ncc([N+](=O)[O-])n1C | 1200 | 91200 | 75.9 | Active | 251 | 51.3 | Active | 87.1 | 1170 | Non-toxic | Active | – | – |
| COc1cccc(/C=C/c2ncc([N+](=O)[O-])n2C)c1 | > 646 | > 100000 | 155 | – | – | – | – | – | – | – | – | – | – |
| CC(=O)OC(c1ccc(C)cc1)C(OC(C)=O)c1ncc([N+](=O)[O-])n1C (stereo not drawn) | > 319 | > 100000 | 316 | – | 3090 | 174 | – | 513 | 5130 | – | – | – | – |
| Cn1c([N+](=O)[O-])cnc1/C=C/c1cccc(Cl)c1 | 1380 | 30200 | 21.9 | – | – | – | – | – | – | – | – | – | – |
| Cn1c([N+](=O)[O-])cnc1/C=C/c1ccccc1Cl | > 1380 | > 100000 | 72.4 | – | 251 | 30.2 | – | 60.3 | 115 | – | – | – | – |
| COc1ccc(/C=C/c2ncc([N+](=O)[O-])n2C)c(OC)c1OC | > 162 | > 100000 | 617 | – | – | – | – | – | – | – | – | – | – |
| Cn1c([N+](=O)[O-])cnc1/C=C/c1ccc2ccccc2c1 | 1620 | – | 60.3 | – | – | – | – | – | – | – | – | – | – |
| Cc1cc(C)c(/C=C/c2ncc([N+](=O)[O-])n2C)c(C)c1 | 32 | – | 339 | – | 427 | 229 | – | 204 | 1290 | – | – | – | – |
| Cc1ccc(C(O)C(O)c2ncc([N+](=O)[O-])n2C)cc1 (stereo not drawn) | > 120 | > 100000 | 832 | – | – | – | – | – | – | – | – | – | – |
| Cc1ncc([N+](=O)[O-])n1CCO [METRONIDAZOLE] | – | – | – | inactive | 25700 | 1480 | inactive | 3980 | 44700 | – | – | 2630 | 1000 |
| Cn1c([N+](=O)[O-])cnc1/C=C/c1cccs1 | 1120 | 91200 | 81.3 | – | – | – | – | – | – | – | – | – | – |
